# Measured values reported in ChEMBL document CHEMBL5724801, “EUbOPEN Chemogenomics Library - Multiplex” (2024).
# Several values for one entry are separate records, joined by “and”; a condition that tells them apart may be missing. Equal values may be shown once.
# System: Fibroblast
# Assay: Multiplex assay against human fibroblast
# Format: toxicity, cell-based
# Summary of the method: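 Phenotypes for tubulin, mitochondrial mass and membrane permeability are expressed as per cents of healthy-nucleus cells. Cells were stained live at seeding with Hoechst33342, BioTracker Green Microtubule Cytoskeleton Dye, MitoTracker Red and Annexin V Alexa Fluor 680, then imaged after compound addition on a CQ1 microscope at 37°C and 5% CO2. Machine-learning gating in CellPathfinder separated Hoechst high-intensity objects from normal cells, divided normal cells by nuclear state (healthy, pyknosed, fragmented) and divided pyknosed cells into mitotic or apoptotic.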
# [1] = 12 h, 1 µM, compound concentration 1 uM
# [2] = 12 h, 10 µM, compound concentration 10 uM
# [3] = 24 h, 1 µM, compound concentration 1 uM
# [4] = 24 h, 10 µM, compound concentration 10 uM
# [5] = 48 h, 1 µM, compound concentration 1 uM
# [6] = 48 h, 10 µM, compound concentration 10 uM
compound,measurement,setting,value
CC(C)C[C@H](NC(=O)c1cc2ccccc2s1)C(=O)N1CCN(C(=O)[C@H](CO)NS(=O)(=O)c2ccc(Cl)cc2Cl)CC1,Population Fragmented Nuclei (%),[1],14.47% and 9.24%
same,Population Healthy Nuclei (%),[1],51.57% and 56.52%
same,Population Hoechst High Intensity Objects (%),[1],0%
same,Population Membrane Permeable-Phenotype (%),[1],7.32% and 5.77%
same,Population Mitochondria Different-Phenotype (%),[1],17.07% and 18.27%
same,Population Mitotic Cells (%),[1],88.89% and 55.56%
same,Population Normal (%),[1],100%
same,Population Pyknosed Nuclei (%),[1],33.96% and 34.24%
same,Population Tubulin-Different-Phenotype (%),[1],35.37% and 45.19%
same,Total Cell Count,[1],159 and 184
same,Population Apoptotic (%),[2],10.29% and 22.73%
same,Population Fragmented Nuclei (%),[2],17.22% and 7.1%
same,Population Healthy Nuclei (%),[2],45% and 56.83%
same,Population Hoechst High Intensity Objects (%),[2],0%
same,Population Membrane Permeable-Phenotype (%),[2],19.75% and 36.54%
same,Population Mitochondria Different-Phenotype (%),[2],58.02% and 50.96%
same,Population Mitotic Cells (%),[2],89.71% and 77.27%
same,Population Normal (%),[2],100%
same,Population Pyknosed Nuclei (%),[2],37.78% and 36.07%
same,Population Tubulin-Different-Phenotype (%),[2],81.48% and 96.15%
same,Total Cell Count,[2],180 and 183
same,Population Fragmented Nuclei (%),[3],15.79% and 9.14%
same,Population Healthy Nuclei (%),[3],54.39% and 66.29%
same,Population Hoechst High Intensity Objects (%),[3],0%
same,Population Membrane Permeable-Phenotype (%),[3],9.68% and 7.76%
same,Population Mitochondria Different-Phenotype (%),[3],10.75% and 17.24%
same,Population Mitotic Cells (%),[3],96.08% and 48.84%
same,Population Normal (%),[3],100%
same,Population Pyknosed Nuclei (%),[3],29.82% and 24.57%
same,Population Tubulin-Different-Phenotype (%),[3],45.16% and 50%
same,Total Cell Count,[3],171 and 175
same,Population Apoptotic (%),[4],22.58% and 46.67%
same,Population Fragmented Nuclei (%),[4],11.67% and 8.33%
same,Population Healthy Nuclei (%),[4],71.11% and 66.67%
same,Population Hoechst High Intensity Objects (%),[4],0%
same,Population Membrane Permeable-Phenotype (%),[4],19.53% and 8.33%
same,Population Mitochondria Different-Phenotype (%),[4],49.22% and 55.83%
same,Population Mitotic Cells (%),[4],77.42% and 53.33%
same,Population Normal (%),[4],100%
same,Population Pyknosed Nuclei (%),[4],17.22% and 25%
same,Population Tubulin-Different-Phenotype (%),[4],89.84% and 96.67%
same,Total Cell Count,[4],180
same,Population Fragmented Nuclei (%),[5],10.05% and 9.68%
same,Population Healthy Nuclei (%),[5],78.84% and 78.49%
same,Population Hoechst High Intensity Objects (%),[5],0%
same,Population Mitochondria Different-Phenotype (%),[5],12.75% and 8.22%
same,Population Mitotic Cells (%),[5],85.71% and 50%
same,Population Normal (%),[5],100%
same,Population Pyknosed Nuclei (%),[5],11.11% and 11.83%
same,Population Tubulin-Different-Phenotype (%),[5],33.56% and 65.07%
same,Total Cell Count,[5],189 and 186
same,Population Apoptotic (%),[6],38.89% and 56.52%
same,Population Fragmented Nuclei (%),[6],11.45% and 11.37%
same,Population Healthy Nuclei (%),[6],77.71% and 77.73%
same,Population Hoechst High Intensity Objects (%),[6],0%
same,Population Membrane Permeable-Phenotype (%),[6],6.2% and 8.54%
same,Population Mitochondria Different-Phenotype (%),[6],39.53% and 48.78%
same,Population Mitotic Cells (%),[6],61.11% and 43.48%
same,Population Normal (%),[6],100%
same,Population Pyknosed Nuclei (%),[6],10.84% and 10.9%
same,Population Tubulin-Different-Phenotype (%),[6],82.17% and 96.34%
same,Total Cell Count,[6],166 and 211
